# Test results as given in PubChem BioAssay.
# Activity calls are given as the source filed them.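 Rule for the calls: active = growth inhibition above 25% in both replicates, a cutoff set 3 SD above the mean; inconclusive = above 25% in only one replicate; inactive = the rest.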
# Experiment: S. cerevisiae growth inhibition in permissive medium (OD615), pilot counter-assay for S. cerevisiae lifespan shortening project, permissive growth control (AID 705)
# Conditions: OD615, 24 h, at 10 µM, active compounds read high
# Procedure, shortened: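 System: S. cerevisiae with engineered DeaD lifespan system / Measured by: absorbance (optical density) at 615 nm / Read-out: reduction in yeast growth (OD615) / Times: 4 h cell pre-growth, 24 h exposure at 30 °C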
row,SMILES,growth inhibition
1,COc1cc(Cl)c(S(=O)(=O)n2cnc(C)c2)cc1Cl,2.76% (inactive)
2,O=C(CN1CCOc2ccccc21)NCc1ccccc1,-29.7% (inactive)
3,CC(C)CCNC(=O)CCS(=O)(=O)c1cccc2nonc12,-8.87% (inactive)
4,O=C1CC(c2ccc(S(=O)(=O)NCc3ccccc3)cc2)CN1 (configuration not stated),-7.82% (inactive)
5,CC(=O)c1ccc(NC(=O)CSC(C)C)cc1,-0.135% (inactive)
6,CCn1cc(C(=O)NCC2CCCO2)c2cc(OC)c(OC)cc2c1=O (configuration not stated),-8.12% (inactive)
7,COc1ccc(CNc2nc3c(c(=O)[nH]c(=O)n3C)n2Cc2ccccc2C)cc1,-14.8% (inactive)
8,Cc1cc(C)nc(NS(=O)(=O)c2ccc(Br)s2)c1,-1.63% (inactive)
9,CC(C)CCSc1nnc(Cn2c(=O)sc3ccccc32)n1C,-10.3% (inactive)
10,O=P(/C(=N/O)Sc1ccccc1)(N1CCOCC1)N1CCOCC1,-7.6% (inactive)
11,CC1(C)Cc2c(C#N)c(N)sc(=S)c2CO1,21.9% (inactive)
12,CCOC(=O)N1CCN(C(=O)COc2ccc(Br)cc2)CC1,-16.4% (inactive)
13,COc1ccc(-c2nc(C(N)=O)c3[nH]c(=O)n(-c4ccccc4OC)c3n2)c(OC)c1,-0.775% (inactive)
14,O=C(Nc1nc(-c2ccccc2)cs1)c1cccs1,-5.78% (inactive)
15,CC(NC(=O)C1CCC1)c1ccc2c(c1)OCO2 (configuration not stated),-10% (inactive)
16,Cc1cc(N2C(=O)CC(Cc3ccccc3)C2=O)no1 (configuration not stated),-6.49% (inactive)
17,Cc1cc(C)n2nc3nc4c(cc3c2n1)CCCC4,-8.72% (inactive)
